IC50 and inhibition data for 25 molecules are collected here from ChEMBL document CHEMBL1137592, “3-[2-((2S)-2-cyano-pyrrolidin-1-yl)-2-oxo-ethylamino]-3-methyl-butyramide analogues as selective DPP-IV inhibitors for the treatment of type-II diabetes” (Bioorg Med Chem Lett, 2007).

The target in assay [1] is Dipeptidyl peptidase 8 (Homo sapiens, UniProt Q6V1X1). As to the kind of experiment: In vitro inhibition of DPP-8.
For assay [2], the target named is Dipeptidyl peptidase 2 (Homo sapiens, UniProt Q9UHL4). As to the kind of experiment: In vitro inhibition of DPP-II.
Assay [3] deals with T1, Prolyl endopeptidase FAP (Homo sapiens, UniProt Q12884).
T1 sequence (Q12884 whole entry): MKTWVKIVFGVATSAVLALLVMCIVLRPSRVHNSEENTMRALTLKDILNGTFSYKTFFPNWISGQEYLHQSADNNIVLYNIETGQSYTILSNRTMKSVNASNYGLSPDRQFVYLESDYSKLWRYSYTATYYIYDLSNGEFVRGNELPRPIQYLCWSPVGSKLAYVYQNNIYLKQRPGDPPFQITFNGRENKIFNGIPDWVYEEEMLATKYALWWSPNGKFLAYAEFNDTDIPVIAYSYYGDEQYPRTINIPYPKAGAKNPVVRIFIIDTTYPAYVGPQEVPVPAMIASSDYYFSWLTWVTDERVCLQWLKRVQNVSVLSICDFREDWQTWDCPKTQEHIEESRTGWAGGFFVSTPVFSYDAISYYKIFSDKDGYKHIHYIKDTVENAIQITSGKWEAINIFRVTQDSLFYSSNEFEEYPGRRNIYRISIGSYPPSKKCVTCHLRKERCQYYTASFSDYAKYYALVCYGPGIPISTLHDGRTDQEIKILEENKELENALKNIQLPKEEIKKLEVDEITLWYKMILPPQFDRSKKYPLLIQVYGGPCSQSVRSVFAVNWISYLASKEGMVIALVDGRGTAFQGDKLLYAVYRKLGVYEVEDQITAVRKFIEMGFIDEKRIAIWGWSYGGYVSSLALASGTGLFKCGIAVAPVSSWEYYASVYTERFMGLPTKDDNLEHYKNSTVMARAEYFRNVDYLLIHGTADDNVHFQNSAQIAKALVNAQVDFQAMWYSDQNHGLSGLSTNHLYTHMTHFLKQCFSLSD
Description: In vitro inhibition of FAP, seprase. The procedure, abridged: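 FAP cDNA was cloned into the pBacPAC8-CD5 vector, then the enzyme was expressed and purified. Activity was measured with Gly-Pro-pNA as substrate at 6 mM.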

Assay [4] addresses Dipeptidyl peptidase 4 (Rattus norvegicus) (UniProt P14740). As to the kind of experiment: Ex vivo inhibition of plasma DPP-4 activity in rats 8 hours after 10 mg/kg oral dose. To be noted: at 10 mg/kg. The format is functional, organism-based. Set-up: dose 10 mg/kg. The method in brief:
(§1)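 Adult male Wistar rats got a single oral gavage dose of 10 mg/kg at 0 h. Blood was collected over time and plasma DPP-IV activity was read as the cleavage rate of Gly-Pro-AMC. Means ± SEM, n = 4/group.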

Assay [5] has the same target. As to the kind of experiment: Ex vivo inhibition of plasma DPP-4 activity in rats 30 minutes after 10 mg/kg oral dose. It is filed as functional, organism-based. Further details: dose 10 mg/kg. To be noted: at 10 mg/kg. The procedure, abridged: as §1
Assay [6] is filed under the species Rattus norvegicus. To be noted: 10 mg/kg.

Active and inactive are the calls of the source. The calls are words filed in the database; no cut-off is given here.

Dipeptidyl peptidase 8, sequence (Q6V1X1 whole entry): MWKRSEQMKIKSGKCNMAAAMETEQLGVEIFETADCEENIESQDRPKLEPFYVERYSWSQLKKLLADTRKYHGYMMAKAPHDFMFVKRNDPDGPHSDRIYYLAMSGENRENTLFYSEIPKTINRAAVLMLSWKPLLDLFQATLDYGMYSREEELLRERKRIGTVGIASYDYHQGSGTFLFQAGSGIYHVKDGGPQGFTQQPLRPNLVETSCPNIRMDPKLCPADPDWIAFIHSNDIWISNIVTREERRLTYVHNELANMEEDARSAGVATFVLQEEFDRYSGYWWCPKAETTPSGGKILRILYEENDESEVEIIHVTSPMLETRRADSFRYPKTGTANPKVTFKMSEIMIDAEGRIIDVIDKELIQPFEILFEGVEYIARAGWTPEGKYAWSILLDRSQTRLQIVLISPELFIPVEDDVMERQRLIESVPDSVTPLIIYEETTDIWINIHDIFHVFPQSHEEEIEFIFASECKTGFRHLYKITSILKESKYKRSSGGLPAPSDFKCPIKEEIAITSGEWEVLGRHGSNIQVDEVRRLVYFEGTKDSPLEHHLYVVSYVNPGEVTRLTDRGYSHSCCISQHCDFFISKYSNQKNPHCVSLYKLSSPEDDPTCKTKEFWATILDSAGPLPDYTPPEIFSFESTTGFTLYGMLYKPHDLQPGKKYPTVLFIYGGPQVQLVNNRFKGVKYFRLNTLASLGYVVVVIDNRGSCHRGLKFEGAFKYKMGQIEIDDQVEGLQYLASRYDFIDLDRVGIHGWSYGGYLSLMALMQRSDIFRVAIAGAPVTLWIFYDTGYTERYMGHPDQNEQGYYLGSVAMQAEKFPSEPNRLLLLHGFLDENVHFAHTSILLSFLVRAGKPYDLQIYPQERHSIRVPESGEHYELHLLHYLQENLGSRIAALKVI
Dipeptidyl peptidase 4 (Rattus norvegicus), sequence (P14740 whole entry, looked up): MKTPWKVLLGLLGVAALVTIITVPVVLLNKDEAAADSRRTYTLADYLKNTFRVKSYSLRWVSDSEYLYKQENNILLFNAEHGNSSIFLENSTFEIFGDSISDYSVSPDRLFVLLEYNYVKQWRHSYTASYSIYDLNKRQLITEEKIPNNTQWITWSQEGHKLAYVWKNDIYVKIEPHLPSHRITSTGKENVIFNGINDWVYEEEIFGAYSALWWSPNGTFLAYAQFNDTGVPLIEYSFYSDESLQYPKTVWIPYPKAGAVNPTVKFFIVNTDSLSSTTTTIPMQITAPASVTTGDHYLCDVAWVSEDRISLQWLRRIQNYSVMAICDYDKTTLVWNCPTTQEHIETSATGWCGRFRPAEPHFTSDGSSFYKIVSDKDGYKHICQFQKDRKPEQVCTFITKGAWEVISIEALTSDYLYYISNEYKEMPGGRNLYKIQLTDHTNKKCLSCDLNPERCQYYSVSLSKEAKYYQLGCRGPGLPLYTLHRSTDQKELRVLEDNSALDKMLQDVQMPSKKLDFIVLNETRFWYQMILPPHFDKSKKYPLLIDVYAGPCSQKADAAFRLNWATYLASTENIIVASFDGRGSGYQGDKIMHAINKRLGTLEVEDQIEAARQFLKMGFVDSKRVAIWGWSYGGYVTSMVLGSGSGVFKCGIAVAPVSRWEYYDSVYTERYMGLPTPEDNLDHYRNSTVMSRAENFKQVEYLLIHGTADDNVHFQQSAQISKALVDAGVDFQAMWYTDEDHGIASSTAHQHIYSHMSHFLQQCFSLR

For `Cc1ccc(NC(=O)CC(C)(C)NCC(=O)N2CCC[C@H]2C#N)cc1C`, the IC50 in assay [1], in assay [2] and in assay [3] was greater than 20 µM each time.

Take `CC(C)(CC(=O)NCc1ccccc1)NCC(=O)N1CCC[C@H]1C#N`: the IC50 in assay [1], in assay [2] and in assay [3] was greater than 20 µM in each case.

As for `C[C@@H](CC(=O)NC(C)(C)c1ccccc1)NCC(=O)N1CCC[C@H]1C#N`, the IC50 in assay [2] was greater than 20 µM.

For `COc1ccc(NC(=O)CC(C)(C)NCC(=O)N2CCC[C@H]2C#N)cc1OC`, the IC50 in assay [1], in assay [2] and in assay [3] was greater than 20 µM in each case. Besides, the results for the inhibition in assay [4] and in assay [5] were greater than 50% and greater than 80%, respectively. In assay [6], the inhibition result was “Active”.

In the case of `CC(C)(CC(=O)NCCc1ccc(C(F)(F)F)cc1)NCC(=O)N1CCC[C@H]1C#N`, the IC50 in assay [1], in assay [2] and in assay [3] was greater than 20 µM in each case.

Consider `CC(C)(CC(=O)NCCc1ccccc1C(F)(F)F)NCC(=O)N1CCC[C@H]1C#N`, for which the IC50 in assay [1], in assay [2] and in assay [3] was greater than 20 µM each time.

`N#C[C@@H]1CCCN1C(=O)CNCCC(=O)NCc1ccccc1` gave an IC50 in assay [3] greater than 20 µM.

As for `COc1ccc(CCNC(=O)CC(C)(C)NCC(=O)N2CCC[C@H]2C#N)cc1OC`, the IC50 in assay [1], in assay [2] and in assay [3] was greater than 20 µM throughout.

Regarding `CC(C)(CC(=O)NCCc1ccccc1)NCC(=O)N1CCC[C@H]1C#N`, the IC50 in assay [1], in assay [2] and in assay [3] was greater than 20 µM throughout.

In the case of `CC(C)(CC(=O)NC(C)(C)Cc1ccccc1)NCC(=O)N1CCC[C@H]1C#N`, the IC50 in assay [1], in assay [2] and in assay [3] was greater than 20 µM each time.

In the case of `CC(C)(CC(=O)Nc1ccc(-c2ccccc2)cc1)NCC(=O)N1CCC[C@H]1C#N`, the IC50 in assay [1] is greater than 20 µM; in assay [2], 0.8 µM; in assay [3], greater than 20 µM.

Take `CC(C)(CC(=O)NCCc1ccc(Cl)c(Cl)c1)NCC(=O)N1CCC[C@H]1C#N`: the IC50 in assay [1], in assay [2] and in assay [3] was greater than 20 µM each time.

Consider `CC(C)(CC(=O)NC(C)(C)c1ccccc1)NCC(=O)N1CCC[C@H]1C#N`, for which the IC50 in assay [1], in assay [2] and in assay [3] was greater than 20 µM in each case.

Consider `CC(C)(CC(=O)NCCc1ccccn1)NCC(=O)N1CCC[C@H]1C#N`, for which the IC50 in assay [1], in assay [2] and in assay [3] was greater than 20 µM each time. For the same molecule, the inhibition entry in assay [6] is “Active”.

As to `CC(C)(CC(=O)NCc1ccccn1)NCC(=O)N1CCC[C@H]1C#N`, the IC50 in assay [1], in assay [2] and in assay [3] was greater than 20 µM each time.

Regarding `CC(C)(CC(=O)NCCc1cccc(C(F)(F)F)c1)NCC(=O)N1CCC[C@H]1C#N`, the IC50 in assay [1], in assay [2] and in assay [3] was greater than 20 µM in each case.

Turning to `COc1ccc(NC(=O)CC(C)(C)NCC(=O)N2CCC[C@H]2C#N)cc1`, the IC50 in assay [1], in assay [2] and in assay [3] was greater than 20 µM throughout.

As for `CC(C)(NC(=O)CCNCC(=O)N1CCC[C@H]1C#N)c1ccccc1`, the IC50 in assay [2] and in assay [3] was greater than 20 µM in each case.

Turning to `CC(C)(CC(=O)Nc1ccccc1)NCC(=O)N1CCC[C@H]1C#N`, the IC50 in assay [1], in assay [2] and in assay [3] was greater than 20 µM each time.

`CC(C)(CC(=O)Nc1ccc(F)cc1)NCC(=O)N1CCC[C@H]1C#N`: the concentration for half-maximal inhibition (IC50) in assay [1], in assay [2] and in assay [3] was greater than 20 µM in each case.

On to `N#C[C@@H]1CCCN1C(=O)CNCCC(=O)NCCc1ccccc1`, for which, in assay [3], the IC50 is greater than 20 µM.

`C[C@H](CC(=O)NC(C)(C)c1ccccc1)NCC(=O)N1CCC[C@H]1C#N`: the IC50 in assay [2] and in assay [3] was greater than 20 µM throughout.

Regarding `COc1ccc(NC(=O)CC(C)(C)NCC(=O)N2CCC[C@H]2C#N)c(OC)c1OC`, the IC50 in assay [1], in assay [2] and in assay [3] was greater than 20 µM each time.

For the molecule `CC(C)(CC(=O)Nc1ccc(F)c(F)c1)NCC(=O)N1CCC[C@H]1C#N`, the IC50 in assay [1], in assay [2] and in assay [3] was greater than 20 µM each time.

Take `Cc1ccc(CCNC(=O)CC(C)(C)NCC(=O)N2CCC[C@H]2C#N)cc1`: the IC50 in assay [1], in assay [2] and in assay [3] was greater than 20 µM throughout.
